Test results reported in ChEMBL document CHEMBL1221358, “Application of a novel in silico high-throughput screen to identify selective inhibitors for protein-protein interactions” (Bioorg Med Chem Lett, 2010).
Active and inactive are the calls of the source. The rule behind the calls is not given here.

Experiments:
[1] = target: T1, Toll-like receptor 4 (Mus musculus) (UniProt Q9QUK6); experiment: Inhibition TLR4-mediated NO production in mouse RAW264.7 cells at 300 nM
T1 sequence (whole entry): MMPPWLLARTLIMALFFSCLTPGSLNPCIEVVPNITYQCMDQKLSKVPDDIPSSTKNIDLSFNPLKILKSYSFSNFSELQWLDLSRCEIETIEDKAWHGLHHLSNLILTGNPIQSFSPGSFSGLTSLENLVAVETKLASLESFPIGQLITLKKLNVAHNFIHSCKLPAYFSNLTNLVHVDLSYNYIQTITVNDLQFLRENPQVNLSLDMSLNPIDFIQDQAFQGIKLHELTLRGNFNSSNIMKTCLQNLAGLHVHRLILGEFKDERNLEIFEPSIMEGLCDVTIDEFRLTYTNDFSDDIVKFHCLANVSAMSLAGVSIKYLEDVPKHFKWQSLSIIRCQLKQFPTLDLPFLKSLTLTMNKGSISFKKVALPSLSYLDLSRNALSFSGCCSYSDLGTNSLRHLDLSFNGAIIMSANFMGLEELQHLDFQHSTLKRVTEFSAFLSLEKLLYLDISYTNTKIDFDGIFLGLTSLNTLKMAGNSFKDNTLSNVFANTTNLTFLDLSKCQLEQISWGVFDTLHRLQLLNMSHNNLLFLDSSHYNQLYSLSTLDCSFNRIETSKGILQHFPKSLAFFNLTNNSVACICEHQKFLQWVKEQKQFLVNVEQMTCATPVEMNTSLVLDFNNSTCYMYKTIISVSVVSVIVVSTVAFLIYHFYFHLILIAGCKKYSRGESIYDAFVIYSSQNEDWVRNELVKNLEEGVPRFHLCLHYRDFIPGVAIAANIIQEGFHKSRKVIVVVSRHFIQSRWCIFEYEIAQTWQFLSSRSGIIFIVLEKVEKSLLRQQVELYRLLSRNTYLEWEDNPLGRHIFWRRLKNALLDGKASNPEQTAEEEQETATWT

[2] = target: T2, Toll-like receptor 6 (Mus musculus) (UniProt Q9EPW9); experiment: Inhibition TLR6-mediated NO production in mouse RAW264.7 cells at 300 nM
T2 sequence (whole entry): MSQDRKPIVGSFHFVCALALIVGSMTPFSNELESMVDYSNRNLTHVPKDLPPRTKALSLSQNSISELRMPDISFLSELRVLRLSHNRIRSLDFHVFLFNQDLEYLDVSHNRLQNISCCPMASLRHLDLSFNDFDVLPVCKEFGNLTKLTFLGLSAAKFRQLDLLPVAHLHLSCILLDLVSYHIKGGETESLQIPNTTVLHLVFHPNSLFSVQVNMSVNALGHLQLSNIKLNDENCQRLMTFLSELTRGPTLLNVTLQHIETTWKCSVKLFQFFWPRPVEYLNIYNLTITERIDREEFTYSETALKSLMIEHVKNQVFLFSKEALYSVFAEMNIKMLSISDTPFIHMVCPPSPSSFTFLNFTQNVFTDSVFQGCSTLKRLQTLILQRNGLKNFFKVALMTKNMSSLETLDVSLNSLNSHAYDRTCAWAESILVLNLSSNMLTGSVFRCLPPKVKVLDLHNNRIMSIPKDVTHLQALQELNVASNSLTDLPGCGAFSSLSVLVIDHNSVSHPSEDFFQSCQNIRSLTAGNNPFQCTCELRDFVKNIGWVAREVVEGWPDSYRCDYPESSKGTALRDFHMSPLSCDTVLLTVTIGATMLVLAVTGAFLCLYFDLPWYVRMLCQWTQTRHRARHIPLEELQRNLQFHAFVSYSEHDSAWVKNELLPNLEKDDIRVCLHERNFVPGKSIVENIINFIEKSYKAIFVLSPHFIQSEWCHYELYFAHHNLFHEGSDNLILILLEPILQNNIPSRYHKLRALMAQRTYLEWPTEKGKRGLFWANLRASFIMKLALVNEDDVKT

[3] = system: RAW264.7; experiment: Cytotoxicity against mouse RAW264.7 cells; type: cell-based
[4] = target: Toll-like receptor 4 (Homo sapiens) (UniProt O00206); experiment: Inhibition of TLR4 binding to […]
Toll-like receptor 4 (Homo sapiens), sequence (O00206 whole entry): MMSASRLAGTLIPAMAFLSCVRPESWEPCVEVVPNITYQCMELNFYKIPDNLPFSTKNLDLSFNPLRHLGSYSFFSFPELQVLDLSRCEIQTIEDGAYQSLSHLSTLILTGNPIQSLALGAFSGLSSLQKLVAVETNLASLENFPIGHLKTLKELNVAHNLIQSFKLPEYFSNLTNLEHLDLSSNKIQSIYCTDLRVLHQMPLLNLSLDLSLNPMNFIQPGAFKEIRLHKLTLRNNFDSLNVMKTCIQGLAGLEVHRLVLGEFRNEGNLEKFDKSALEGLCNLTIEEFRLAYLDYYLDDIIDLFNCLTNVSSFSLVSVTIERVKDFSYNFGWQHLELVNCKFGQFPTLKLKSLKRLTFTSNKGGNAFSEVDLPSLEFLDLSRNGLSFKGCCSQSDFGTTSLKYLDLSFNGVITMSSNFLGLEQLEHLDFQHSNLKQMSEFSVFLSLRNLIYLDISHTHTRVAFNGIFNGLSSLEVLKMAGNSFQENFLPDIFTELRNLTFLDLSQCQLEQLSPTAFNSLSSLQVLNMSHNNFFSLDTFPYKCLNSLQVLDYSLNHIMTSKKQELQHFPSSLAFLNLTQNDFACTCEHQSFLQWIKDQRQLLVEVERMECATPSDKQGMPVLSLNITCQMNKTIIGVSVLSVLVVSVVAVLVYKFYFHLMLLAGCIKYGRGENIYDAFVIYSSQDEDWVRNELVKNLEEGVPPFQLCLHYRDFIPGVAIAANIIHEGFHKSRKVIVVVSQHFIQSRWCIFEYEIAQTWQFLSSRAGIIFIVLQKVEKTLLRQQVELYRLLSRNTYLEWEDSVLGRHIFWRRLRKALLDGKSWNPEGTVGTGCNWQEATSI

[5] = target: T3, Toll-like receptor 1 (Mus musculus) (UniProt Q9EPQ1); experiment: Inhibition TLR1-mediated NO production in mouse RAW264.7 cells at 300 nM
T3 sequence (whole entry): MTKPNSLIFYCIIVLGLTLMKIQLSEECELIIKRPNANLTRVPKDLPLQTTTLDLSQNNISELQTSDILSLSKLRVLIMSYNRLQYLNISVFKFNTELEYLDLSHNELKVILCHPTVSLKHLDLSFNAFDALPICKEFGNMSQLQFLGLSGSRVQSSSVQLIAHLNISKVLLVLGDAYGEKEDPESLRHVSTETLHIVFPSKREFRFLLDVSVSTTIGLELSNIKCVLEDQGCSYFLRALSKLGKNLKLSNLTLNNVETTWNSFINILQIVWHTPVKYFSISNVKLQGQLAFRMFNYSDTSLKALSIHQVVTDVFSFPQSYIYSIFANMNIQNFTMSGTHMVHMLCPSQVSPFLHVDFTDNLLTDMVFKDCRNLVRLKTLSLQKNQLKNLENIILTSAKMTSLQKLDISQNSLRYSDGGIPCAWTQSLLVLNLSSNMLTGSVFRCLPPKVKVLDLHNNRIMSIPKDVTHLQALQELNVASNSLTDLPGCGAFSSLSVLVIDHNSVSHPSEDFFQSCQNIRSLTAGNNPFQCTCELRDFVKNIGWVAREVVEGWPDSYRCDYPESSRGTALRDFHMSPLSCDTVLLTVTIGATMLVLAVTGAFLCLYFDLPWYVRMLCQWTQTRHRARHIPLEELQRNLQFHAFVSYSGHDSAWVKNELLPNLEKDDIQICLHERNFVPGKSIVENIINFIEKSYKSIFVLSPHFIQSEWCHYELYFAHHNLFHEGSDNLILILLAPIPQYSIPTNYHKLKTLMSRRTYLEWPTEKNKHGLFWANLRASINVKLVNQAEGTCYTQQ

[6] = target: Toll-like receptor 2 (Mus musculus) (UniProt Q9QUN7); experiment: Inhibition TLR2-mediated NO production in mouse RAW264.7 cells at 300 nM
Toll-like receptor 2 (Mus musculus), sequence (Q9QUN7 whole entry): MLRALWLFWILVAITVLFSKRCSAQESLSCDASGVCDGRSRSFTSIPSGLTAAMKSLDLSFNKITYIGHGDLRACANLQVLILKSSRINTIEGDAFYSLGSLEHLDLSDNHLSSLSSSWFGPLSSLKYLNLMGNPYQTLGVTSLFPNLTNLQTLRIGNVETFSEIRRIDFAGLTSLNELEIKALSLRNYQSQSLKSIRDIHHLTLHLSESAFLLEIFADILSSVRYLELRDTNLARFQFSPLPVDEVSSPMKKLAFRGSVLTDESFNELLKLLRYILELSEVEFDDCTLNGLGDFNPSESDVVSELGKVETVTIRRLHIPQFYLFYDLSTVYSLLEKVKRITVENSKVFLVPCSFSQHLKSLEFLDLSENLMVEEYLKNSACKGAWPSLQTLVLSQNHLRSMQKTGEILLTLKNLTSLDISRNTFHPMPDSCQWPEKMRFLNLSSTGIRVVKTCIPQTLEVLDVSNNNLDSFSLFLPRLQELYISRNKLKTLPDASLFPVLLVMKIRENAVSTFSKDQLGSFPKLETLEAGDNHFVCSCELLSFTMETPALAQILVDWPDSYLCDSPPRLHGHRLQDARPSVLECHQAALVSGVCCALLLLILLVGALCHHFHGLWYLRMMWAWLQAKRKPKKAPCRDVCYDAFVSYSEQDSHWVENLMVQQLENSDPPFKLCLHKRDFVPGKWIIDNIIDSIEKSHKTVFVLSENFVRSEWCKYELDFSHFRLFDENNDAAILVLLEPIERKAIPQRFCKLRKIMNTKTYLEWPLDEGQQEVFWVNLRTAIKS

[7] = target: T1, Toll-like receptor 4 (Mus musculus); experiment: Inhibition of LPS-induced TLR4 activation in mouse RAW264.7 cells at 200 nM to 200 uM; type: cell-based
Procedure, shortened: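 RAW264.7 mouse macrophages plated at 2×10^5 cells/ml on glass-bottom dishes 18 h before imaging. Washed with HBSS/25 mM HEPES pH 7.4, then placed in warmed conditioned Hanks imaging medium. Live-cell frames taken every 7.5 s: 5 baseline frames, vehicle or antagonist added, 20 frames, then LPS (E. coli 0111:B4) added, 20 further frames. C5a added to non-responding dishes to confirm the cells could respond.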

[8] = target: T4, Toll-like receptor 3 (Mus musculus) (UniProt Q99MB1); experiment: Inhibition TLR3-mediated NO production in mouse RAW264.7 cells at 300 nM
T4 sequence (whole entry): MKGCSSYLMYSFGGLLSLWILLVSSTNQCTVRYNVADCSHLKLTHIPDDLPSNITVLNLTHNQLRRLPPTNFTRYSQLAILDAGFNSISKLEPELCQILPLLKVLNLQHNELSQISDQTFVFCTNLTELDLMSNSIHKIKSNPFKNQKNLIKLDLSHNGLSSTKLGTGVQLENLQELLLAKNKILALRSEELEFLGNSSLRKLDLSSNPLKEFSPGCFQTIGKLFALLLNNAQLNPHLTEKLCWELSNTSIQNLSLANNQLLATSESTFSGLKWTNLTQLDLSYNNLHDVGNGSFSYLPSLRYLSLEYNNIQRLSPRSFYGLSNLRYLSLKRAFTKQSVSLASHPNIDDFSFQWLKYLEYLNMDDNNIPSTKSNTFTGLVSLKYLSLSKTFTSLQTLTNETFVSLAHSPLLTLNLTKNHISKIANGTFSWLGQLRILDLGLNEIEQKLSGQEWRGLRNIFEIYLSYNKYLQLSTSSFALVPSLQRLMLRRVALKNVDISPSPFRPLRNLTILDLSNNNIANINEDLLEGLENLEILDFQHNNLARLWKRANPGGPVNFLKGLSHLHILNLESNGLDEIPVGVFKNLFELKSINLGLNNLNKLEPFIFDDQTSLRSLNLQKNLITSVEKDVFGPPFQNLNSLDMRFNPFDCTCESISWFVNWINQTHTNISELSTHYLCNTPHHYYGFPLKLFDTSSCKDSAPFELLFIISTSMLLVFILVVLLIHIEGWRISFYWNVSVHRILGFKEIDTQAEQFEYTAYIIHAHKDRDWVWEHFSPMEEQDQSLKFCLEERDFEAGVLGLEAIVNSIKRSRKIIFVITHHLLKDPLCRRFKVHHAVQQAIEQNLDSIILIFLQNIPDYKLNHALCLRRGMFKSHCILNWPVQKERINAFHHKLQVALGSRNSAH

[9] = target: T5, Toll-like receptor 7 (Mus musculus) (UniProt P58681); experiment: Inhibition TLR7-mediated NO production in mouse RAW264.7 cells at 300 nM
T5 sequence (whole entry): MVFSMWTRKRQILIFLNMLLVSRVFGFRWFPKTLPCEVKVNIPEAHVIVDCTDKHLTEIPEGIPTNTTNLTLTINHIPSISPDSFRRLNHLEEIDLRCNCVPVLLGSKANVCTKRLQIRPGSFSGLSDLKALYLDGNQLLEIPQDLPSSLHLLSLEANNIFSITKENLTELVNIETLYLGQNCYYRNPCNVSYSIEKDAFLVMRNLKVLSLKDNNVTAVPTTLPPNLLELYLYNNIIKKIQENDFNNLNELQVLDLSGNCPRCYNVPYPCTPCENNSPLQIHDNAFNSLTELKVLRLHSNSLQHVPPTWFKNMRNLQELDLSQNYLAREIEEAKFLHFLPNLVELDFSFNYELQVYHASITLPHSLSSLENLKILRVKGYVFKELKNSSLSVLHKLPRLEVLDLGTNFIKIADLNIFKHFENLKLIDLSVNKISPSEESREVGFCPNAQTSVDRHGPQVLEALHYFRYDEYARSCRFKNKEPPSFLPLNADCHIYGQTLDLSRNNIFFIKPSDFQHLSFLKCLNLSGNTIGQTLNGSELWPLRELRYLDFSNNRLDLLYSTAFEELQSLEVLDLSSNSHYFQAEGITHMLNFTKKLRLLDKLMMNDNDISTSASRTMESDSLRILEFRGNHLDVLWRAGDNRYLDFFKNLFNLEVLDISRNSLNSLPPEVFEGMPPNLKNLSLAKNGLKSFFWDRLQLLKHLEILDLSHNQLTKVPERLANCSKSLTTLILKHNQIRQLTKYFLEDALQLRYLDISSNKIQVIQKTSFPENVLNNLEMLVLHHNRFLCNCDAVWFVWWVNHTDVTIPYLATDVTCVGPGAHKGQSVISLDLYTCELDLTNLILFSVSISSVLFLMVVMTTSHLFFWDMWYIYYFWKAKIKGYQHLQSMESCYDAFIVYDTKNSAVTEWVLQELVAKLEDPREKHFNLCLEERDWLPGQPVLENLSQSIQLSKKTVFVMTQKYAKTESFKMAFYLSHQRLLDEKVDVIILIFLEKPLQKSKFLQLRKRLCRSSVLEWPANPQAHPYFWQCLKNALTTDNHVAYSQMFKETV

Activity [1]	Activity [2]	Activity [4]	Activity [5]	Activity [6]	Activity [7]	Activity [8]	Activity [9]	Compound	Activity [3]
Active	inactive	Active	inactive	inactive	Active	inactive	inactive	CCOc1ccc(OCC(O)CN(C)Cc2c(C)nn(Cc3ccccc3Cl)c2C)cc1 (configuration not stated)	Non-toxic
–	–	Active	–	–	Active	–	–	CC(C)CC(=O)Nc1ccc(OC(=O)C23CC4CC(CC(C4)C2)C3)cc1	Non-toxic
